Where “and” joins values, the source holds several entries; their conditions need not be identical. Identical values can stand only once.
Experiments:
ear pinna [1] = assay: Skin; assay type: in vivo, B6C3F1 mice; conditions: dermal, 28 days
In short: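 Female B6C3F1 mice (5/group) received 25 μl/ear daily to the dorsal ears in acetone. About 24 h after the last dose, tissues went into RPMI: both auricular dLNs, half spleen and one ear pinna. Single-cell suspensions were acquired on an LSR II, with populations gated per supplemental strategy and FMO gating controls. Results are mean ± SE, n=5, by one-way ANOVA.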

ear pinna [2] = assay: Ear; assay type: in vivo, B6C3F1 mice; conditions: dermal, 28 days, mice affected of 5
In short: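 Female B6C3F1 mice (5/group) received 25 μl/ear on the dorsal ear surfaces daily, with acetone as vehicle. Tissues were formalin-fixed about 24 h after the last dose: liver remainder, half spleen, right kidney and half ear pinna. Sections were paraffin-embedded, cut at 5 μm and stained with H&E. A veterinary pathologist read them per STP guideline and graded 1 (minimal) to 5 (severe) by extent.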

[3] = PFAS concentration in pooled urine; assay type: in vivo, B6C3F1 mice; conditions: 5%, dermal, 28 days; 5 pooled samples
In short: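 Urine was caught in a weigh boat as it was excreted during CO2 euthanasia, about 24 h after the final daily ear dose (25 μl/ear, acetone vehicle; female B6C3F1 mice). The 5 mice per group were pooled, with variable volume. Samples underwent solid-phase extraction and LC/MS/MS, as linear isomer for short-chain analytes and linear plus branched for the comparator. Each group gave a single value without statistics.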

pH of PFAS = assay type: physicochemical; conditions: PFAS (5%) in PBS, free acid form
[4] = ref Russell et al., 2015, Xu et al., 2020; cited from earlier work

O=C(O)C(F)(F)C(F)(F)C(F)(F)C(F)(F)C(F)(F)C(F)(F)F [PFHpA, Perfluoroheptanoic acid]
Ear CD4^+ cell number (ear pinna [1]; 1.25%): 1.49 ± 0.38 × 10^3 | Ear CD4^+ frequency (ear pinna [1]; 1.25%): 1.78 ± 0.19% | Ear CD8^+ cell number (ear pinna [1]; 1.25%): 0.79 ± 0.14 × 10^2 | Ear CD8^+ frequency (ear pinna [1]; 1.25%): 0.11 ± 0.03% | Ear CD45^+ cell number (ear pinna [1]; 1.25%): 8.01 ± 1.58 × 10^4 | Ear CD45^+ frequency (ear pinna [1]; 1.25%): 8.04 ± 1.11% | Ear CD lib- F4/80+ DCs cell number (ear pinna [1]; 1.25%): 5.44 ± 0.94 × 10^2 | Ear CDllb + F4/80+ DCs cell number (ear pinna [1]; 1.25%): 4.52 ± 0.98 × 10^2 | Ear CDllb- F4/80+ DCs frequency (ear pinna [1]; 1.25%): 0.70 ± 0.05% | Ear CDllb- F4/80-DCs cell number (ear pinna [1]; 1.25%): 1.12 ± 0.29 × 10^3 | Ear CDllb- F4/80-DCs frequency (ear pinna [1]; 1.25%): 1.34 ± 0.16 % | Ear Dendritic Cells cell number (ear pinna [1]; 1.25%): 2.18 ± 0.47 × 10^3 | Ear Dendritic Cells frequency (ear pinna [1]; 1.25%): 2.69 ± 0.15% | Ear Eosinophils cell number (ear pinna [1]; 1.25%): 1.41 ± 0.42 × 10^3 | Ear Eosinophils frequency (ear pinna [1]; 1.25%): 1.60 ± 0.26% | Ear NK cell number (ear pinna [1]; 1.25%): 3.89 ± 0.91 × 10^2 | Ear NK frequency (ear pinna [1]; 1.25%): 0.48 ± 0.04% | Ear Neutrophils cell number (ear pinna [1]; 1.25%): 1.59 ± 0.24 × 10^2 | Ear Neutrophils frequency (ear pinna [1]; 1.25%): 0.21 ± 0.02% | Ear Total Cellularity (ear pinna [1]; 1.25%): 0.96 ± 0.08 × 10^6 | Ear CD8^+ cell number (ear pinna [1]; 2.5%): 1.77 ± 0.27 × 10^2 | Ear CD8^+ frequency (ear pinna [1]; 2.5%): 0.16 ± 0.01% | Ear CD lib- F4/80+ DCs cell number (ear pinna [1]; 2.5%): 7.95 ± 0.98 × 10^2 | Ear CDllb + F4/80+ DCs cell number (ear pinna [1]; 2.5%): 13.00 ± 2.97 × 10^2 | Ear CDllb + F4/80+ DCs frequency (ear pinna [1]; 2.5%): 1.13 ± 0.12 % | Ear CDllb- F4/80+ DCs frequency (ear pinna [1]; 2.5%): 0.75 ± 0.08 % | Ear CDllb- F4/80-DCs cell number (ear pinna [1]; 2.5%): 2.42 ± 0.45 × 10^3 | Ear Dendritic Cells frequency (ear pinna [1]; 2.5%): 4.21 ± 0.26 % | Ear Eosinophils cell number (ear pinna [1]; 2.5%): 5.54 ± 1.71 × 10^3 | Ear Eosinophils frequency (ear pinna [1]; 2.5%): 4.57 ± 0.96 % | Ear NK cell number (ear pinna [1]; 2.5%): 7.43 ± 1.69 × 10^2 | Ear NK frequency (ear pinna [1]; 2.5%): 0.66 ± 0.08% | Ear Neutrophils cell number (ear pinna [1]; 2.5%): 2.48 ± 0.43 × 10^2 | Ear CD4^+ cell number (ear pinna [1]; 5%): 6.06 ± 0.33 × 10^3 | Ear CD4^+ frequency (ear pinna [1]; 5%): 4.18 ± 0.24 % | Ear CD8^+ cell number (ear pinna [1]; 5%): 2.81 ± 0.39 × 10^2 | Ear CD8^+ frequency (ear pinna [1]; 5%): 0.20 ± 0.03 % | Ear CD45^+ cell number (ear pinna [1]; 5%): 14.60 ± 0.67 × 10^4 | Ear CD45^+ frequency (ear pinna [1]; 5%): 12.38 ± 0.81% | Ear CD lib- F4/80+ DCs cell number (ear pinna [1]; 5%): 14.50 ± 0.97 × 10^2 | Ear CDllb + F4/80+ DCs cell number (ear pinna [1]; 5%): 18.90 ± 1.84 × 10^2 | Ear CDllb + F4/80+ DCs frequency (ear pinna [1]; 5%): 1.31 ± 0.14 % | Ear CDllb- F4/80+ DCs frequency (ear pinna [1]; 5%): 1.00 ± 0.07 % | Ear CDllb- F4/80-DCs cell number (ear pinna [1]; 5%): 3.38 ± 0.19 × 10^3 | Ear CDllb- F4/80-DCs frequency (ear pinna [1]; 5%): 2.32 ± 0.03% | Ear Dendritic Cells cell number (ear pinna [1]; 5%): 7.25 ± 0.31 × 10^3 | Ear Dendritic Cells frequency (ear pinna [1]; 5%): 4.99 ± 0.15 % | Ear Eosinophils cell number (ear pinna [1]; 5%): 6.45 ± 1.12 × 10^3 | Ear Eosinophils frequency (ear pinna [1]; 5%): 4.36 ± 0.63 % | Ear NK cell number (ear pinna [1]; 5%): 7.96 ± 0.70 × 10^2 | Ear NK frequency (ear pinna [1]; 5%): 0.56 ± 0.07% | Ear Neutrophils cell number (ear pinna [1]; 5%): 7.10 ± 1.15 × 10^2 | Ear Neutrophils frequency (ear pinna [1]; 5%): 0.49 ± 0.07 % | Ear Total Cellularity (ear pinna [1]; 5%): 1.19 ± 0.08 × 10^6 | Ear: Degeneration/regeneration, cartilage, focal, Mild (incidence) (ear pinna [2]; 1.25%): 0 | Ear: Fibrosis, dermis, focal, Minimal (incidence) (ear pinna [2]; 1.25%): 0 | Ear: Hyperkeratosis, epidermis, focal, Mild (incidence) (ear pinna [2]; 1.25%): 0 | Ear: Hyperkeratosis, epidermis, focal, Minimal (incidence) (ear pinna [2]; 1.25%): 0 | Ear: Hyperplasia, epidermis, focal, Mild (incidence) (ear pinna [2]; 1.25%): 0 | Ear: Hyperplasia, epidermis, focal, Minimal (incidence) (ear pinna [2]; 1.25%): 0 | Ear: Inflammation, mixed cell, dermis, Minimal (incidence) (ear pinna [2]; 1.25%): 0 | Ear: Inflammation, mononuclear cell, dermis, Minimal (incidence) (ear pinna [2]; 1.25%): 0 | Ear: Necrosis, epidermis, multifocal, Minimal (incidence) (ear pinna [2]; 1.25%): 0 | Ear: Degeneration/regeneration, cartilage, focal, Mild (incidence) (ear pinna [2]; 2.5%): 0 | Ear: Fibrosis, dermis, focal, Minimal (incidence) (ear pinna [2]; 2.5%): 0 | Ear: Hyperkeratosis, epidermis, focal, Mild (incidence) (ear pinna [2]; 2.5%): 0 | Ear: Hyperkeratosis, epidermis, focal, Minimal (incidence) (ear pinna [2]; 2.5%): 0 | Ear: Hyperplasia, epidermis, focal, Mild (incidence) (ear pinna [2]; 2.5%): 0 | Ear: Hyperplasia, epidermis, focal, Minimal (incidence) (ear pinna [2]; 2.5%): 2/5 and 2 | Ear: Inflammation, mixed cell, dermis, Minimal (incidence) (ear pinna [2]; 2.5%): 0 | Ear: Inflammation, mononuclear cell, dermis, Minimal (incidence) (ear pinna [2]; 2.5%): 0 | Ear: Necrosis, epidermis, multifocal, Minimal (incidence) (ear pinna [2]; 2.5%): 0 | Ear: Fibrosis, dermis, focal, Minimal (incidence) (ear pinna [2]; 5%): 0 | Ear: Hyperkeratosis, epidermis, focal, Mild (incidence) (ear pinna [2]; 5%): 0 | Ear: Hyperkeratosis, epidermis, focal, Minimal (incidence) (ear pinna [2]; 5%): 4/5 and 4 | Ear: Hyperplasia, epidermis, focal, Mild (incidence) (ear pinna [2]; 5%): 1/4 and 1 | Ear: Hyperplasia, epidermis, focal, Minimal (incidence) (ear pinna [2]; 5%): 4/5 and 4 | Ear: Inflammation, mixed cell, dermis, Minimal (incidence) (ear pinna [2]; 5%): 1 | Ear: Inflammation, mononuclear cell, dermis, Minimal (incidence) (ear pinna [2]; 5%): 1 | Ear: Necrosis, epidermis, multifocal, Minimal (incidence) (ear pinna [2]; 5%): 0 | urine PFAS concentration [3]: 1200 µg/mL | pH (pH of PFAS): 1.49 | estimated half-life in humans [4]: 62 to 70 days
